# Measured values of several laboratories.
# Each line is one published result; the experiments were not run side by side.
# Mode: inhibitor
# MAL12: Alpha-glucosidase MAL12 (MAL12, Saccharomyces cerevisiae S288c, UniProt P53341)
# SQLE: Squalene monooxygenase (SQLE, Homo sapiens, UniProt Q14534)
# SLC22A6: Solute carrier family 22 member 6 (SLC22A6, Homo sapiens, UniProt Q4U2R8)
# FABP1: Fatty acid-binding protein, liver (FABP1, Homo sapiens, UniProt P07148)
Structure (SMILES),target,assay,conditions,IC50
COc1ccc(-c2nn(-c3ccccc3)cc2C2C(C(C)=O)=C(C)n3c(=O)c4ccccc4c(=O)n32)cc1 (centres unmarked),MAL12,"enzyme activity, absorbance",,13.7 µM
COc1cc(-c2oc3cc(O)cc(O)c3c(=O)c2O)ccc1O,SQLE,"enzyme activity, radiometric",,11.5 µM
CC(CN1CCN(CCOCCO)CC1)CN1c2ccccc2Sc2ccccc21 (centres unmarked),SQLE,"enzyme activity, absorbance","pH 7.4, with preincubation",10 µM
CC(=O)C1=C(C)n2c(=O)c3ccccc3c(=O)n2C1c1cn(-c2ccccc2)nc1-c1ccc(O)cc1 (centres unmarked),MAL12,"enzyme activity, absorbance",,494 µM
COc1ccc(NC(=O)N2CCN(c3ccnc(Nc4ccc(Cl)cc4)n3)[C@H](C)C2)cc1,MAL12,"enzyme activity, absorbance",pH 6.9,23.4 µM
Nc1ccn(C[C@@H](CO)OCP(=O)(O)O)c(=O)n1,"Solute carrier family 22 member 6 (SLC22A6, Homo sapiens, UniProt Q4U2R8, N439A)","transporter uptake, fluorescence",,225 µM
CC(C)=CCC/C(C)=C/CC/C(C)=C/CC/C=C(\C)CC/C=C(\C)CCCNC1CC1,SQLE,"enzyme activity, radiometric",,2.68 µM
CCN(CC)C(C)CN1c2ccccc2Sc2ccccc21 (centres unmarked),SQLE,"enzyme activity, absorbance","pH 7.4, with preincubation",1.69 µM
C[C@H]1CN(C(=O)Nc2ccc(C(F)(F)F)cc2)CCN1c1ccnc(Nc2ccc(Cl)c(O)c2)n1,MAL12,"enzyme activity, absorbance",pH 6.9,0.44 µM
C[C@H]1CN(C(=O)CC#N)[C@]12CCN(c1ncnc3[nH]ccc13)C2,SLC22A6,transporter uptake,,1.59 µM
CC1(C)CC(=O)C2=C(C1)n1c(=O)c3ccccc3c(=O)n1C2c1cn(-c2ccccc2)nc1-c1ccc(O)cc1 (centres unmarked),MAL12,"enzyme activity, absorbance",,108 µM
CCCOc1ccc2c(c1)O/C(=C\c1ccc(OC(C)(C)C(=O)O)cc1)C2=O,FABP1,"cell-free assay, fluorescence",pH 7.4,9.4 µM
C[C@H]1CN(C(=O)Nc2ccc(C(F)(F)F)cc2)CCN1c1ccnc(Nc2ccc(Cl)cc2)n1,MAL12,"enzyme activity, absorbance",pH 6.9,1.1 µM
CCCOc1ccc2c(c1)O/C(=C\c1ccc(OC(C)(C)C(=O)O)c(C)c1)C2=O,FABP1,"cell-free assay, fluorescence",pH 7.4,5.8 µM
C[C@H]1CN(C(=O)Nc2ccc(C(F)(F)F)cc2)CCN1c1ccnc(Nc2ccc(Br)cc2)n1,MAL12,"enzyme activity, absorbance",pH 6.9,1.59 µM
O=c1cc(-c2ccc(O)cc2)oc2cc(O[C@@H]3O[C@H](CO)[C@@H](O)[C@H](O)[C@H]3O)cc(O)c12,SQLE,"enzyme activity, radiometric",,1.74 µM
CCCOc1ccc2c(c1)O/C(=C\c1ccc(OCC(=O)O)cc1)C2=O,FABP1,"cell-free assay, fluorescence",pH 7.4,14.6 µM
CNC(=O)[C@H](Cc1c[nH]c2ccccc12)NC(=O)[C@@H](CC(=O)NO)CC(C)C,"Disintegrin and metalloproteinase domain-containing protein 10 (ADAM10, Homo sapiens, UniProt O14672)",enzyme activity,,0.776 µM
C[C@@H]1CN(C(=O)Nc2ccc(Cl)c(Cl)c2)CCN1c1ccnc(Nc2ccc(Cl)cc2)n1,MAL12,"enzyme activity, absorbance",pH 6.9,4.53 µM
Cc1cc(/C=C2\Oc3cc(OCC4CC4)ccc3C2=O)cc(C)c1OC(C)(C)C(=O)O,FABP1,"cell-free assay, fluorescence",pH 7.4,3.6 µM
O=C1C[C@@H](c2ccc(O)cc2)Oc2cc(O)cc(O)c21,SQLE,"enzyme activity, radiometric",,6.52 µM
Cc1ccc(NC(=O)N2CCN(c3ccnc(Nc4ccc(Cl)cc4)n3)[C@@H](C)C2)cc1,MAL12,"enzyme activity, absorbance",pH 6.9,2.42 µM
OCCN1CCN(CCCN2c3ccccc3Sc3ccc(C(F)(F)F)cc32)CC1,SQLE,"enzyme activity, absorbance","pH 7.4, with preincubation",12.3 µM
CCOc1ccc2c(c1)O/C(=C\c1cc(C)c(OC(C)(C)C(=O)O)c(C)c1)C2=O,FABP1,"cell-free assay, fluorescence",pH 7.4,8.6 µM
C[C@H]1CN(C(=O)Nc2ccc(C(F)(F)F)cc2)CCN1c1ccnc(Nc2cccc(O)c2)n1,MAL12,"enzyme activity, absorbance",pH 6.9,2.05 µM
CCCOc1ccc2c(c1)O/C(=C\c1ccc(OC(C)(C)C(=O)O)c(F)c1)C2=O,FABP1,"cell-free assay, fluorescence",pH 7.4,9.2 µM
NS(=O)(=O)c1ccc(-n2nc(C(=O)NN=Cc3ccc(O)cc3)cc2-c2ccccc2)cc1,"Focal adhesion kinase 1 (PTK2, Homo sapiens, UniProt Q05397)","enzyme activity, ELISA",,17.1 µM
Cc1cc(/C=C2\Oc3cc(OCCC(C)C)ccc3C2=O)cc(C)c1OC(C)(C)C(=O)O,FABP1,"cell-free assay, fluorescence",pH 7.4,9.6 µM
COc1ccc(Cl)cc1C(=O)NCCc1ccc(S(=O)(=O)NC(=O)NC2CCCCC2)cc1,SLC22A6,"transporter uptake, fluorescence",,2.4 µM
